According to ChEMBL document CHEMBL4118021, “Studies of TAK1-centered polypharmacology with novel covalent TAK1 inhibitors” (Bioorg Med Chem, 2017):
The source made the active and inactive calls. The calls are words filed in the database; no cut-off is given here.

Key:
[1] = biological target: T1, Serine/threonine-protein kinase D2 (Homo sapiens) (UniProt Q9BZL6); assay: Inhibition of human PRKD2 (519 to 838 residues) expressed in bacterial expression system assessed as enzyme activity at 10 uM by KINOMEScan assay relative to control; parameters: scale not given: the % may be the effect or the level left
T1 sequence (whole entry): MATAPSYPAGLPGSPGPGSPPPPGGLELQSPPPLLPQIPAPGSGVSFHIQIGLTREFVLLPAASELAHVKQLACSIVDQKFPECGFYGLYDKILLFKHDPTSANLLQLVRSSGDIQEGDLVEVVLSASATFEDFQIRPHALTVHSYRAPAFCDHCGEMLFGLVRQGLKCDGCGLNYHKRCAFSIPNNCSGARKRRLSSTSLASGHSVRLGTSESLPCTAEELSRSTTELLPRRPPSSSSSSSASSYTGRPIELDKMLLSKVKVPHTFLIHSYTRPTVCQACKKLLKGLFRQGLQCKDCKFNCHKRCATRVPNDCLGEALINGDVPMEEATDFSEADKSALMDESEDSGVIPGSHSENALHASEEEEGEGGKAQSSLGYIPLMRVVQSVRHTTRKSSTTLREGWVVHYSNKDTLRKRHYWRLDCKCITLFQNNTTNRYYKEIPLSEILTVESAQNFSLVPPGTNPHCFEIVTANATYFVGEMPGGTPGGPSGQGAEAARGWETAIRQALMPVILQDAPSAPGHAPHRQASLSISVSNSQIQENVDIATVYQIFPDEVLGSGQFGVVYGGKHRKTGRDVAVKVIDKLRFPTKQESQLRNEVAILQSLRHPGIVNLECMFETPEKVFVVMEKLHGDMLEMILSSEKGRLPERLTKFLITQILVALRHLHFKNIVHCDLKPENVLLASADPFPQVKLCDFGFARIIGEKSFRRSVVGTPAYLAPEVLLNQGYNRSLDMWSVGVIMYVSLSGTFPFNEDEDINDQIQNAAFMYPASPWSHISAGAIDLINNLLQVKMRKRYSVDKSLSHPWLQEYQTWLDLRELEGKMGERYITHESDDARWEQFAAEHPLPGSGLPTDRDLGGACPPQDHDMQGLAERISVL
Method in brief: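 In vitro ATP-site competition binding assay across a panel of 456 kinases, with compound tested at 1 and 10 μM.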

[2] = biological target: Serine/threonine-protein kinase Nek8 (Homo sapiens) (UniProt Q86SG6); assay: Inhibition of NEK8 in human SKCO1 cells at 1 uM after 4 hrs using biotin labeled DLKTQNILLDK probe by mass-spectrometric analysis relative to control; type: cell-based
[3] = biological target: Peripheral plasma membrane protein CASK (Homo sapiens) (UniProt O14936); assay: Inhibition of CASK in human SKCO1 cells at 1 uM after 4 hrs using biotin labeled ETGQQFAVKIVDVAK probe by mass-spectrometric analysis relative to control; type: cell-based
[4] = biological target: Ras GTPase-activating-like protein IQGAP1 (Homo sapiens) (UniProt P46940); assay: Binding affinity to IQGAP1 in human NCI-H358 cells at 1 uM by mass spectrometry based pull down assay; type: cell-based
[5] = biological target: Y-box-binding protein 3 (Homo sapiens) (UniProt P16989); assay: Binding affinity to YBX3 in human NCI-H23 cells at 1 uM by mass spectrometry based pull down assay; type: cell-based
[6] = biological target: Inter-alpha-trypsin inhibitor heavy chain H2 (Homo sapiens) (UniProt P19823); assay: Binding affinity to ITIH2 in human NCI-H358 cells at 1 uM by mass spectrometry based pull down assay; type: cell-based
[7] = biological target: Transforming growth factor-beta-induced protein ig-h3 (Homo sapiens) (UniProt Q15582); assay: Binding affinity to TGFBI in human NCI-H358 cells at 1 uM by mass spectrometry based pull down assay; type: cell-based
[8] = biological target: Monofunctional C1-tetrahydrofolate synthase, mitochondrial (Homo sapiens) (UniProt Q6UB35); assay: Binding affinity to MTHFD1L in human NCI-H23 cells at 1 uM by mass spectrometry based pull down assay; type: cell-based
[9] = biological target: Thioredoxin reductase 1, cytoplasmic (Homo sapiens) (UniProt Q16881); assay: Binding affinity to TXNRD1 in human NCI-H23 cells at 1 uM by mass spectrometry based pull down assay; type: cell-based
[10] = biological target: Glycogen synthase kinase-3 alpha (Homo sapiens) (UniProt P49840); assay: Binding affinity to GSK3A in human NCI-H358 cells at 1 uM by mass spectrometry based pull down assay; type: cell-based
[11] = biological target: Proteasome activator complex subunit 2 (Homo sapiens) (UniProt Q9UL46); assay: Binding affinity to PSME2 in human NCI-H358 cells at 1 uM by mass spectrometry based pull down assay; type: cell-based
[12] = biological target: 5'-nucleotidase domain-containing protein 1 (Homo sapiens) (UniProt Q5TFE4); assay: Binding affinity to NT5DC1 in human NCI-H23 cells at 1 uM by mass spectrometry based pull down assay; type: cell-based
[13] = biological target: Ribonucleoside-diphosphate reductase large subunit (Homo sapiens) (UniProt P23921); assay: Binding affinity to RRM1 in human NCI-H358 cells at 1 uM by mass spectrometry based pull down assay; type: cell-based
[14] = biological target: 80S Ribosome (Homo sapiens) (UniProt P08865+P42677+P62753+P15880+P23396+P61247+P62701+P22090+P46782+P62081+P62241+P46781+P46783+P62280+P25398+P62277+P62263+P62841+P62244+P62249+P08708+P62269+P39019+P60866+P63220+P62266+P62847+P62851+P62854+P62979+P62857+P62273+P62861+P39023+P36578+P46777+Q02878+P18124+P62424+P62917+P32969+P27635+P62906+P62913+P30050+P26373+P40429+P50914+P61313+P18621+Q07020+Q02543+P84098+P46778+P35268+P62829+P62750+P83731+P61254+P61353+P46776+P46779+P47914+P62888+P62899+P62910+P49207+P42766+P18077+Q9Y3U8+P83881+P61927+P61513+P63173+P62891+P62945+P05388+P05386); assay: Binding affinity to RPL26 in human NCI-H358 cells at 1 uM by mass spectrometry based pull down assay; type: cell-based
[15] = biological target: Signal transducer and activator of transcription 1-alpha/beta (Homo sapiens) (UniProt P42224); assay: Binding affinity to STAT1 in human NCI-H23 cells at 1 uM by mass spectrometry based pull down assay; type: cell-based
[16] = biological target: Small COPII coat GTPase SAR1A (Homo sapiens) (UniProt Q9NR31); assay: Binding affinity to SAR1A in human NCI-H23 cells at 1 uM by mass spectrometry based pull down assay; type: cell-based
[17] = biological target: Signal recognition particle subunit SRP54 (Homo sapiens) (UniProt P61011); assay: Binding affinity to SRP54 in human NCI-H358 cells at 1 uM by mass spectrometry based pull down assay; type: cell-based
[18] = biological target: Glyoxalase domain-containing protein 4 (Homo sapiens) (UniProt Q9HC38); assay: Binding affinity to GLOD4 in human NCI-H358 cells at 1 uM by mass spectrometry based pull down assay; type: cell-based
Chain of Glyoxalase domain-containing protein 4 (Homo sapiens) (Q9HC38 whole entry, the tested form may be a part): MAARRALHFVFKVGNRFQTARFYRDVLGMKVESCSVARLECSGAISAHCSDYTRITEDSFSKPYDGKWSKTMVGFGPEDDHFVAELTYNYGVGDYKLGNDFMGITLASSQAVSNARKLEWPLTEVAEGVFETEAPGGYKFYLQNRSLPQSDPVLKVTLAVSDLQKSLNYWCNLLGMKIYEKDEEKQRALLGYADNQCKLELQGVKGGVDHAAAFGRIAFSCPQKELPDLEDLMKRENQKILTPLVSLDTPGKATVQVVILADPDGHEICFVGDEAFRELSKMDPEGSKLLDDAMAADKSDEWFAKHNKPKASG

Chain of Transforming growth factor-beta-induced protein ig-h3 (Homo sapiens) (Q15582 whole entry): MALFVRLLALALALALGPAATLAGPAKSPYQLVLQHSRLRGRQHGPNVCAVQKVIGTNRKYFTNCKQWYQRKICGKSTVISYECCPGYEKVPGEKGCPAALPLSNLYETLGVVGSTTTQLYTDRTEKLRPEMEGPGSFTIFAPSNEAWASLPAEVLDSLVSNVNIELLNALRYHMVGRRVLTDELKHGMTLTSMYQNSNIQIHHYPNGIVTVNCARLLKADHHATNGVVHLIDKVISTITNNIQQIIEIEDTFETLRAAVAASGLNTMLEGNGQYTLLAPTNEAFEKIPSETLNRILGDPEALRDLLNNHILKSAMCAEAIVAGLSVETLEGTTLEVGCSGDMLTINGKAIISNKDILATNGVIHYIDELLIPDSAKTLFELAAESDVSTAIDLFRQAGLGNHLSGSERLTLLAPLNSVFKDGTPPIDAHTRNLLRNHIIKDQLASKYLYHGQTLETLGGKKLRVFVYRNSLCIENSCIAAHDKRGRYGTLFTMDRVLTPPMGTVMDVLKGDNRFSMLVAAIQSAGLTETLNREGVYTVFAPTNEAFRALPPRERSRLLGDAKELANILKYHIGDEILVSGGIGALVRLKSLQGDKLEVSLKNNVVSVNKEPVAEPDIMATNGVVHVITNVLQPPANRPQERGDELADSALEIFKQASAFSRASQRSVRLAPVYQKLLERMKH
Chain of Peripheral plasma membrane protein CASK (Homo sapiens) (O14936 whole entry): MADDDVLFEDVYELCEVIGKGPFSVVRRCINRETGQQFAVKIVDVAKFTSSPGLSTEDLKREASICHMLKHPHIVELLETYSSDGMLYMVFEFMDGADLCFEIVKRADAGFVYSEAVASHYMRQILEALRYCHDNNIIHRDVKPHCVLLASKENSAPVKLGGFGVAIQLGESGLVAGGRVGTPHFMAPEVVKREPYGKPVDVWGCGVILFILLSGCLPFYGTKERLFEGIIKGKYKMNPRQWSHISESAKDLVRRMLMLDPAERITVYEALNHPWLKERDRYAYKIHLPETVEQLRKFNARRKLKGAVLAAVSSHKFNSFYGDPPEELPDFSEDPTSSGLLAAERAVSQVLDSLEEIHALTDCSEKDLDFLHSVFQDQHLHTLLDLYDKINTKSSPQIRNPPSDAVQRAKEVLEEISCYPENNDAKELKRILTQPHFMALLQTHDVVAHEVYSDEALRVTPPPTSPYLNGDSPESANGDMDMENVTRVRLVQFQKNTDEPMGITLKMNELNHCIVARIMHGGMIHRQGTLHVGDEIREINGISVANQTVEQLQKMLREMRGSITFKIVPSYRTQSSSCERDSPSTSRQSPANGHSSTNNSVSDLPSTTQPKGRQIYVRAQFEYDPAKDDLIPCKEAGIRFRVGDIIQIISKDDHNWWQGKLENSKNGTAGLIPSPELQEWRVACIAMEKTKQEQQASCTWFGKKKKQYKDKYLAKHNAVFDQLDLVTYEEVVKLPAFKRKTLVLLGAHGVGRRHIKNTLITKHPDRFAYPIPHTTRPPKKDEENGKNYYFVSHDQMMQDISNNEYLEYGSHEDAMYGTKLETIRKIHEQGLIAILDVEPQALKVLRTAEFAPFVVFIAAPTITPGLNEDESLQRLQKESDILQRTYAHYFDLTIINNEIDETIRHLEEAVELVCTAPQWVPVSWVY
Chain of Glycogen synthase kinase-3 alpha (Homo sapiens) (P49840 2-483 limits assumed): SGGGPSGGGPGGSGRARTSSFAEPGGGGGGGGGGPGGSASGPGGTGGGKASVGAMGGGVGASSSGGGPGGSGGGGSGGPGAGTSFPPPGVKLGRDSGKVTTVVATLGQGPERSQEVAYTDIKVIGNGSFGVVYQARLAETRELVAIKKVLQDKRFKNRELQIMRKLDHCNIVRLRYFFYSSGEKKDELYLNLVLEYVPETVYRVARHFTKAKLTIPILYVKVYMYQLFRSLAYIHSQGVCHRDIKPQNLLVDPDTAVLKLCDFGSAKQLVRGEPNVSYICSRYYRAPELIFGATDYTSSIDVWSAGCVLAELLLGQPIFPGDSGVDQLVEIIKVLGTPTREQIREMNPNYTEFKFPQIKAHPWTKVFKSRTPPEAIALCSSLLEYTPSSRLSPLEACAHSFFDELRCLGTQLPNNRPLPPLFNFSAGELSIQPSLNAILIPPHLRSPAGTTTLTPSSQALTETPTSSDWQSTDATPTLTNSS
Chain of Signal transducer and activator of transcription 1-alpha/beta (Homo sapiens) (P42224 whole entry): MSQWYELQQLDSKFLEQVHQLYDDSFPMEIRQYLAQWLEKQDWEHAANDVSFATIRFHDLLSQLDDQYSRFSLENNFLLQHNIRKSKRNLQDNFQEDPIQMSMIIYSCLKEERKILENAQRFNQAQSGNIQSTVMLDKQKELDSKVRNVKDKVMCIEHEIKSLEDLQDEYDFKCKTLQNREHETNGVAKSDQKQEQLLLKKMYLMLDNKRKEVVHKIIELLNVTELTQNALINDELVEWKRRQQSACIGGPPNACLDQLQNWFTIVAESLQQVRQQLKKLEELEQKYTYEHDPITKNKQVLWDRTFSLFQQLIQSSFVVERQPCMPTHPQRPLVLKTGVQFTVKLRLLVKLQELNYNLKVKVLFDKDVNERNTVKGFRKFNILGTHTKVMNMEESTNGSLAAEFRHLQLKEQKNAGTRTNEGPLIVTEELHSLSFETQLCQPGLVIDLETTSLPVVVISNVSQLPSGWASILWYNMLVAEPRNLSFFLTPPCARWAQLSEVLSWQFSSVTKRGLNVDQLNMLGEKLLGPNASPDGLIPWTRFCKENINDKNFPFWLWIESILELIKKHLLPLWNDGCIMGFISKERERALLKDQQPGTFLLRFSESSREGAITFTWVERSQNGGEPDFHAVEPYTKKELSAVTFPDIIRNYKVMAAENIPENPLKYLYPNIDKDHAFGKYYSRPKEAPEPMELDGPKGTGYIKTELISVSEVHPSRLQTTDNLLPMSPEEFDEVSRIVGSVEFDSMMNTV
Chain of Serine/threonine-protein kinase Nek8 (Homo sapiens) (Q86SG6 whole entry): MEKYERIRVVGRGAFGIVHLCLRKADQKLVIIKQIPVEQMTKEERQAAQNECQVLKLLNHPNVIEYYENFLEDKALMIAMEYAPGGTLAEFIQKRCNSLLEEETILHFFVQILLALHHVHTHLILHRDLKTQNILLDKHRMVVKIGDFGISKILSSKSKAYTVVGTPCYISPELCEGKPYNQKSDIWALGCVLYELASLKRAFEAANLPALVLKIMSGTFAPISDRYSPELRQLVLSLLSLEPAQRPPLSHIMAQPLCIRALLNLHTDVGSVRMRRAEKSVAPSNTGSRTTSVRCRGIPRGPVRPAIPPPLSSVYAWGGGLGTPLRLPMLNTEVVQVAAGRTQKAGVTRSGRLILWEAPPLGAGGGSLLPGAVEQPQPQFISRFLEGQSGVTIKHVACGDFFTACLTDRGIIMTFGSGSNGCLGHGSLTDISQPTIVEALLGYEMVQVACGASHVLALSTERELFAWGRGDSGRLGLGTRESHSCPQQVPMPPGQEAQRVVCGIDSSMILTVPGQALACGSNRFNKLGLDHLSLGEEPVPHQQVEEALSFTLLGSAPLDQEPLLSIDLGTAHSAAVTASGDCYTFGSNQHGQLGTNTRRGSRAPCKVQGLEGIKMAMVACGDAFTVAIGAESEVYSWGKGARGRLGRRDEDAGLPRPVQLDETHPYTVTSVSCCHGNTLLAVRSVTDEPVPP
Chain of Monofunctional C1-tetrahydrofolate synthase, mitochondrial (Homo sapiens) (Q6UB35 whole entry): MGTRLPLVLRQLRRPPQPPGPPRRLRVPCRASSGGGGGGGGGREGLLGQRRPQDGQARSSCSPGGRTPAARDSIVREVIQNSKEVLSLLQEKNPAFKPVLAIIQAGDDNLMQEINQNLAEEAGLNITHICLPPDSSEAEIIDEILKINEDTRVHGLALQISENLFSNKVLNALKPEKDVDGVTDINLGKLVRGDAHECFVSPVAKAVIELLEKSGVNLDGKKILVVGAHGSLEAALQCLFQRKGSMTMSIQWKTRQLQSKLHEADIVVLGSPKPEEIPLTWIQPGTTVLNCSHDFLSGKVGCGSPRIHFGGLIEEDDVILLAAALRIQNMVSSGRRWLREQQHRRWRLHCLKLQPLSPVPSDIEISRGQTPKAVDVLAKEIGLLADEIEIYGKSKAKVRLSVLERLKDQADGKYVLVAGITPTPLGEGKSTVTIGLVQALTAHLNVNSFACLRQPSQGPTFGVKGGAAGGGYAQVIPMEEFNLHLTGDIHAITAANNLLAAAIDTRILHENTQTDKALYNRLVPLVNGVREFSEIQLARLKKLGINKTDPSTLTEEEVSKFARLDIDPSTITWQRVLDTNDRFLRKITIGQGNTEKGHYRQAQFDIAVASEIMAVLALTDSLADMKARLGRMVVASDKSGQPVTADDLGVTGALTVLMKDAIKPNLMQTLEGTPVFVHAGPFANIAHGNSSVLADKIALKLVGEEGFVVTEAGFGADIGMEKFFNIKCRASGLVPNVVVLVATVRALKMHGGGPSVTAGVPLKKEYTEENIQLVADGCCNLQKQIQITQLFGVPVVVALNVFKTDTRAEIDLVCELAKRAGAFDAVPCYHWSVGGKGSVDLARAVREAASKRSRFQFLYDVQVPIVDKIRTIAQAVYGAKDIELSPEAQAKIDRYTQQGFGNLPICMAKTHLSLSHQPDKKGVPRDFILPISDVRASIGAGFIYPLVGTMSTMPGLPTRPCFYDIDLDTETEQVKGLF
Chain of Small COPII coat GTPase SAR1A (Homo sapiens) (Q9NR31 whole entry): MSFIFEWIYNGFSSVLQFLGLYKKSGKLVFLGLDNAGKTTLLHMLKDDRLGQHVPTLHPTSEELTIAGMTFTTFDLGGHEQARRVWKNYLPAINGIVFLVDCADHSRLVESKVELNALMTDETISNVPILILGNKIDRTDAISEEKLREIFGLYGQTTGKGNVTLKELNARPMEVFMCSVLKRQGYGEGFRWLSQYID

Compound `COc1cc(O)c2c(c1)/C=C/C[C@H](O)[C@H](O)C(=O)/C=C\C[C@H](C)OC2=O` has an Activity [1] of 2.5% and an inhibition [2] of -9.5%.

`C=CC(=O)Nc1ccccc1Nc1nc(Nc2ccc(N3CCN(C)CC3)cc2)ncc1Cl` gave an inhibition [3] of -10%.

`C=CC(=O)Nc1ccccc1Nc1nc(Nc2ccc(N3CCN(CCOCCOCCOCCNC(=O)CCCC[C@@H]4SC[C@@H]5NC(=O)N[C@@H]54)CC3)cc2)ncc1Cl` was tested, and the Activity [4] was “Active”, the Activity [5] was “Active” and the Activity [6] was “Active”. The Activity [7] was “Active”, the Activity [8] was “Active” and the Activity [9] was “Active”. For the same compound, the Activity [10] was “Active”, the Activity [11] was “Active” and the Activity [12] was “Active”. For the same compound, the Activity [13] was “Active”, the Activity [14] was “Active” and the Activity [15] was “Active”. For the same compound, the Activity [16] was “Active”, the Activity [17] was “Active” and the Activity [18] was “Active”.
